Test results as given in PubChem BioAssay AID623885 (Vanderbilt Specialized Chemistry Center, 2012).
pIC50: −log10 of the molar value. Where “and” joins values, the source holds several entries; their conditions need not be identical. Identical values can stand only once. Calls of active or inactive are those of the source.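 The calls were made as follows: active = mean half-maximal effective concentration under 30 µM; inactive = the rest.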

The molecules below were run against Metabotropic glutamate receptor 3 (Rattus norvegicus) (UniProt P31422) (assay: inhibition of glutamate response at mGlu3 – thallium flux, HEK/GIRK cells, rat, dose response (AID 623885)). Conditions: HEK293 GIRK rat mGlu3, thallium flux fluorescence.
How it was run: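 Material: HEK cells stably co-expressing GIRK channels, M4 muscarinic receptor, rat mGlu3. Probe or stimulus: thallium-containing buffer with or without agonist. Timing: dye loading 1 h room temperature, compounds ~2.5 min. Signal: thallium influx through GIRK, FluoZin-2 AM fluorescence. Read-out: baseline-normalized fluorescence slope 5–15 s post thallium/agonist, four-parameter logistic fit.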

Sequence of Metabotropic glutamate receptor 3 (Rattus norvegicus) (P31422 whole entry, looked up): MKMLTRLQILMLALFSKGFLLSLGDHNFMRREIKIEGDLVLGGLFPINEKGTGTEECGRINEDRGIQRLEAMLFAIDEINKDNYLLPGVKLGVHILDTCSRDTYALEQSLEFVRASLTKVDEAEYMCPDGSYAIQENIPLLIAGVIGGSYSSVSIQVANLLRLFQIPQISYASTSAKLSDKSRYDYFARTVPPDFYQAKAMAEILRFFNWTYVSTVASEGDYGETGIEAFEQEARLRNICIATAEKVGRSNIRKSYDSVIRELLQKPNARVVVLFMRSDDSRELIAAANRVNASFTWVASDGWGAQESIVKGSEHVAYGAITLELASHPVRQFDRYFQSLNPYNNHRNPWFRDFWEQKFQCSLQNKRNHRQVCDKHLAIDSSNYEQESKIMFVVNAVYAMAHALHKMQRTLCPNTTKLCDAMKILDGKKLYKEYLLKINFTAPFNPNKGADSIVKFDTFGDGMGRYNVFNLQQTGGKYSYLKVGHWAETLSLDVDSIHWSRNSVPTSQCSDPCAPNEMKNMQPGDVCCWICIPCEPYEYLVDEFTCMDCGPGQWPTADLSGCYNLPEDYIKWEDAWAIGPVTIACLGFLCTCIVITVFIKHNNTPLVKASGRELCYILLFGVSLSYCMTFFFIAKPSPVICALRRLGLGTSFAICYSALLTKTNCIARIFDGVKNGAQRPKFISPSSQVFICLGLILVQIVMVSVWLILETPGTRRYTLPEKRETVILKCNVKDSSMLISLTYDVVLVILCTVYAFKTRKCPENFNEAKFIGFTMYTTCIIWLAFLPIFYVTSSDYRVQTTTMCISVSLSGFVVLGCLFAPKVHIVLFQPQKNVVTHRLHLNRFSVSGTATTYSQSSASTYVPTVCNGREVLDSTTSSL

SMILES	pIC50
COc1ccc(C#Cc2ccc(C(=O)N3CCC[C@H](CO)C3)cc2)cc1	5.46
COc1ccc(C#Cc2ccc(C(=O)N3CCC[C@@H](CO)C3)cc2)cc1	5.83

Same assay, conditions: HEK293 GIRK rat mGlu3, thallium flux fluorescence; at 30 µM (top of the series)

SMILES	percent of glutamate max response
COc1ccc(C#Cc2ccc(C(=O)N3CCC(O)(c4ccc(Cl)c(C(F)(F)F)c4)CC3)cc2)cc1	117
CC(=O)OCC#Cc1ccc(C(=O)N2CCC(O)CC2)cc1	inactive
N#CCCCC#Cc1ccc(C(=O)N2CCC(O)CC2)cc1	inactive
COc1ccc(C#Cc2ccc(C(=O)NC(C)C)cc2)cc1	inactive
CC(C)(O)C#Cc1ccc(C(=O)N2CCC(O)CC2)cc1	inactive
COc1ccc(C#Cc2ccc(C(=O)NCC(C)O)cc2)cc1 (configuration not stated)	inactive
CCc1ccc(C#Cc2ccc(C(=O)N3CCC(O)CC3)cc2)cc1	62
O=C(c1ccc(C#CCN2N=NCc3ccccc32)cc1)N1CCC(O)CC1	inactive
COc1ccc(C#Cc2cccc(C(=O)N3CCC(O)CC3)c2)cc1	13.9
COc1ccc(C#Cc2ccc(C(=O)N3C[C@H]4C[C@@H]3CN4C(=O)OC(C)(C)C)cc2)cc1	inactive
COc1ccc(C#Cc2ccc(C(=O)N3CCC(C(C)=O)(c4ccccc4)CC3)cc2)cc1	inactive
COc1ccc(C#Cc2ccc(C(=O)NC(C)(C)CO)cc2)cc1	162
CC(C)CC#Cc1ccc(C(=O)N2CCC(O)CC2)cc1	inactive
CCC(C)(O)C#Cc1ccc(C(=O)N2CCC(O)CC2)cc1 (configuration not stated)	inactive
CCCC1(O)CCN(C(=O)c2ccc(C#Cc3ccc(OC)cc3)cc2)CC1	inactive
O=C(c1ccc(C#CCCCN2C(=O)c3ccccc3C2=O)cc1)N1CCC(O)CC1	inactive
COc1ccc(C#Cc2ccc(C(=O)N3CC(O)C3)cc2)cc1	76.2
COc1ccc(C#Cc2ccc(C(=O)NC(C)(C)C)cc2)cc1	inactive
COc1ccc(C#Cc2ccc(C(=O)N3CCC[C@@H](C(=O)O)C3)cc2)cc1	19.5
Cn1ccnc1C#Cc1ccc(C(=O)N2CCC(O)CC2)cc1	inactive
O=C(c1ccc(C#Cc2ccc(-c3ccccc3)cc2)cc1)N1CCC(O)CC1	inactive
COc1ccc(C#Cc2ccc(C(=O)N3CCOCC3)cc2)cc1	65.1
COc1ccccc1C#Cc1ccc(C(=O)N2CCC(O)CC2)cc1	inactive
COCC(C)NC(=O)c1ccc(C#Cc2ccc(OC)cc2)cc1 (configuration not stated)	inactive

SMILES	percent of glutamate max response
COc1ccc(C#Cc2ccc(C(=O)NC3CCC3)cc2)cc1	inactive
CCCC(O)C#Cc1ccc(C(=O)N2CCC(O)CC2)cc1 (configuration not stated)	inactive
COc1ccc(C#Cc2ccc(C(=O)NCCC(C)(C)C)cc2)cc1	inactive
CN(C)CC#Cc1ccc(C(=O)N2CCC(O)CC2)cc1	inactive
O=C(c1ccc(C#Cc2ccc(C(F)(F)F)cc2)cc1)N1CCC(O)CC1	54.2
O=C(c1ccc(C#Cc2ccccc2)cc1)N1CCC(O)CC1	11.6
O=Cc1ccccc1C#Cc1ccc(C(=O)N2CCC(O)CC2)cc1	43.7
COc1ccc(C#Cc2ccc(C(=O)N3CCC(OC)CC3)cc2)cc1	inactive
O=C(c1ccc(C#Cc2c(C(F)(F)F)cccc2C(F)(F)F)cc1)N1CCC(O)CC1	54.9
COc1ccc(C#Cc2ccc(C(=O)N3CCN(c4ccccc4)CC3)cc2)cc1	inactive
COc1ccc(C#Cc2ccc(C(=O)N[C@H](C)C3CC3)cc2)cc1	69
O=Cc1ccc(C#Cc2ccc(C(=O)N3CCC(O)CC3)cc2)cc1	21.8
COc1ccc(C#Cc2ccc(C(=O)NC3CCC(C)CC3)cc2)cc1 (configuration not stated)	inactive
O=C(c1ccc(C#CC2(O)CCCC2)cc1)N1CCC(O)CC1	inactive
CCCCN(CCO)C(=O)c1ccc(C#Cc2ccc(OC)cc2)cc1	8.56
COc1cccc(C#Cc2ccc(C(=O)N3CCC(O)CC3)cc2)c1	inactive
COc1ccc(C#Cc2ccc(C(=O)N3CCC3)cc2)cc1	31.5
COc1ccc(C#Cc2ccc(C(=O)N3CCCC3)cc2)cc1	35.3
O=C(c1ccc(C#CCc2ccccc2)cc1)N1CCC(O)CC1	42.2
COc1ccc(C#Cc2ccc(C(=O)N3CCN(c4ccccc4OC)CC3)cc2)cc1	inactive
COc1ccc(C#Cc2ccc(C(=O)N3CCC[C@H](C(=O)O)C3)cc2)cc1	0.55
COc1ccc(C#Cc2ccc(C(=O)N[C@H](C)C(C)C)cc2)cc1	inactive
Cc1ccc(C#Cc2ccc(C(=O)N3CCC(O)CC3)cc2)cc1	33.9
COc1ccc(C#Cc2ccccc2C(=O)N2CCC(O)CC2)cc1	inactive

SMILES	percent of glutamate max response
CCOC1CCN(C(=O)c2ccc(C#Cc3ccc(OC)cc3)cc2)CC1	inactive
COc1ccc(C#Cc2ccc(C(=O)N[C@H]3CCCCNC3=O)cc2)cc1	inactive
O=C(c1ccc(C#CC2CCCCC2)cc1)N1CCC(O)CC1	37
O=C(CN1CCc2cc(C#Cc3ccccc3)ccc2C1=O)NCCN1CCCCC1	3.68
O=C(c1ccc(C#CC2(O)CCCCC2)cc1)N1CCC(O)CC1	inactive
CC(O)(C#Cc1ccc(C(=O)N2CCC(O)CC2)cc1)c1cccc(F)c1 (configuration not stated)	inactive
COc1ccc(C#Cc2ccc(C(=O)NCCCCO)cc2)cc1	inactive
N#Cc1ccc(C#Cc2ccc(C(=O)N3CCC(O)CC3)cc2)cc1	17.5
COc1ccc(C#Cc2ccc(C(=O)N3CCC(CO)C3)cc2)cc1 (configuration not stated)	14.7
COc1ccc(C#Cc2ccc(C(=O)NCCC3=CCCCC3)cc2)cc1	inactive
O=C(c1ccc(C#Cc2ccncc2)cc1)N1CCC(O)CC1	inactive
O=C(c1ccc(C#Cc2ccccc2F)cc1)N1CCC(O)CC1	22.4
O=C(CN1CCc2cc(C#Cc3ccccc3)ccc2C1=O)N1CCC2CCCCC2C1 (configuration not stated)	26.5 and 64.7
COc1ccc(C#Cc2ccc(C(=O)Nc3ccc(F)cn3)cc2)cc1	63.9
CC(C)(C)c1ccc(C#Cc2ccc(C(=O)N3CCC(O)CC3)cc2)cc1	inactive
CC(C)(C)NC(=O)CN1CCc2cc(C#Cc3ccccc3)ccc2C1=O	51.4
O=C(c1ccc(C#CC2=CCCCC2)cc1)N1CCC(O)CC1	46.1
CC(C)(C)C#Cc1ccc(C(=O)N2CCC(O)CC2)cc1	inactive
CCN(CC)CC#Cc1ccc(C(=O)N2CCC(O)CC2)cc1	inactive
COc1ccc(C#Cc2ccc(C(=O)N(CCO)c3ccccc3)cc2)cc1	inactive
O=C(c1ccc(C#CC2CCCC2)cc1)N1CCC(O)CC1	inactive
CC(O)CC#Cc1ccc(C(=O)N2CCC(O)CC2)cc1 (configuration not stated)	inactive
COc1ccc(C#Cc2ccc(C(=O)N3CCC(C)(O)CC3)cc2)cc1	5.42
O=C(c1ccc(C#Cc2ccccn2)cc1)N1CCC(O)CC1	inactive

SMILES	percent of glutamate max response
CCOC(=O)C#Cc1ccc(C(=O)N2CCC(O)CC2)cc1	inactive
CN(C)c1ccc(C#Cc2ccc(C(=O)N3CCC(O)CC3)cc2)cc1	inactive
O=C(c1ccc(C#CCC2CCCCC2)cc1)N1CCC(O)CC1	4.33
Cc1ccccc1C#Cc1ccc(C(=O)N2CCC(O)CC2)cc1	10.8
CC(C)CCC#Cc1ccc(C(=O)N2CCC(O)CC2)cc1	24.7
O=C(c1ccc(C#CCC2CCCC2)cc1)N1CCC(O)CC1	34
COc1ccc(C#Cc2ccc(C(=O)N[C@H](C)C3CCCCC3)cc2)cc1	inactive
COc1ccc(C#Cc2ccc(C(=O)N3CCCCC3CO)cc2)cc1 (configuration not stated)	55.9
COc1ccc(C#Cc2ccc(C(=O)NCCC(C)(C)O)cc2)cc1	114
O=C(c1ccc(C#CCOCC2CO2)cc1)N1CCC(O)CC1 (configuration not stated)	inactive
CCC(N)(C#Cc1ccc(C(=O)N2CCC(O)CC2)cc1)CC	inactive
CCC1(O)CCN(C(=O)c2ccc(C#Cc3ccc(OC)cc3)cc2)CC1	46.4
COc1ccc(C#Cc2ccc(C(=O)NCc3ccc(C(C)(C)C)cc3)cc2)cc1	inactive
O=C(c1ccc(C#CCc2ccsc2)cc1)N1CCC(O)CC1	16.1
COc1ccc(C#Cc2ccc(C(=O)N3CCC[C@@H](CO)C3)cc2)cc1	-0.47
O=C(c1ccc(I)cc1)N1CCC(O)CC1	inactive
O=C(c1ccc(C#CC2CC2)cc1)N1CCC(O)CC1	inactive
COc1ccc(C#Cc2ccc(C(=O)N3CCC(C#N)(c4ccccc4)CC3)cc2)cc1	inactive
COc1ccc(C#Cc2ccc(C(=O)NCCCO)cc2)cc1	inactive
COc1ccc(C#Cc2ccc(C(=O)N3CCCC(O)C3)cc2)cc1 (configuration not stated)	-1.25
O=C(c1ccc(C#Cc2cccc3ccccc23)cc1)N1CCC(O)CC1	32.7
O=C(c1ccc(C#CCCCCCl)cc1)N1CCC(O)CC1	47.8
COc1ccc(C#Cc2ccc(C(=O)N3CCC(O)CC3)cc2)cc1	7.43
